A short description of test [1]: Antiproliferative activity against mouse RN2 cells transduced with BRD9-BET assessed as inhibition of cell growth for 7 days by cell titre glo assay (reference value: 323 nM). Particulars: RN2, 168 h.
Test [2] can be described thus: Antiproliferative activity against mouse RN2 cells transduced with BRD9 assessed as inhibition of cell growth for 7 days by cell titre glo assay (reference value: 323 nM). Particulars: RN2, 168 h.
Test [3] can be described thus: Antiproliferative activity against mouse RN2 cells transduced with BRD9-BET assessed as inhibition of cell growth for 7 days by cell titre glo assay (reference value: 6.144 uM). Particulars: RN2, 168 h.
The subject of another test is HL-60. The test is described as follows: Antiproliferative activity against human HL-60 cells assessed as inhibition of cell growth for 7 days by cell titre glo assay. Format: functional. As to conditions: HL-60, 168 h, time 7 day. A digest of the protocol:
(§1)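 Human cancer cell lines in RPMI-1640 (leukemia) or DMEM (solid) with 10 % FBS, grown 7 days with rising inhibitor concentrations. Proliferation read by CellTiter-Glo, normalized to DMSO control.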

The next test has as its system Jurkat. The test can be described thus: Antiproliferative activity against human Jurkat cells assessed as inhibition of cell growth for 7 days by cell titre glo assay. Format: functional. As to conditions: 168 h, time 7 day. A digest of the protocol:
as §1

The nature of test [4]: Antiproliferative activity against mouse RN2 cells transduced with BRD9 assessed as inhibition of cell growth for 7 days by cell titre glo assay (reference value: 6.144 uM). As to conditions: RN2, 168 h.
The nature of test [5]: Antiproliferative activity against mouse RN2 cells transduced with BRD9-BET assessed as inhibition of cell growth for 7 days by cell titre glo assay (reference value: 610 nM). Particulars: RN2, 168 h.
The nature of test [6]: Antiproliferative activity against mouse RN2 cells assessed as inhibition of cell growth for 7 days by cell titre glo assay. As to conditions: RN2, 168 h.
In test [7] the target is T1, ATPase family AAA domain-containing protein 2B (Homo sapiens, UniProt Q9ULI0).
T1 sequence (Q9ULI0 whole entry): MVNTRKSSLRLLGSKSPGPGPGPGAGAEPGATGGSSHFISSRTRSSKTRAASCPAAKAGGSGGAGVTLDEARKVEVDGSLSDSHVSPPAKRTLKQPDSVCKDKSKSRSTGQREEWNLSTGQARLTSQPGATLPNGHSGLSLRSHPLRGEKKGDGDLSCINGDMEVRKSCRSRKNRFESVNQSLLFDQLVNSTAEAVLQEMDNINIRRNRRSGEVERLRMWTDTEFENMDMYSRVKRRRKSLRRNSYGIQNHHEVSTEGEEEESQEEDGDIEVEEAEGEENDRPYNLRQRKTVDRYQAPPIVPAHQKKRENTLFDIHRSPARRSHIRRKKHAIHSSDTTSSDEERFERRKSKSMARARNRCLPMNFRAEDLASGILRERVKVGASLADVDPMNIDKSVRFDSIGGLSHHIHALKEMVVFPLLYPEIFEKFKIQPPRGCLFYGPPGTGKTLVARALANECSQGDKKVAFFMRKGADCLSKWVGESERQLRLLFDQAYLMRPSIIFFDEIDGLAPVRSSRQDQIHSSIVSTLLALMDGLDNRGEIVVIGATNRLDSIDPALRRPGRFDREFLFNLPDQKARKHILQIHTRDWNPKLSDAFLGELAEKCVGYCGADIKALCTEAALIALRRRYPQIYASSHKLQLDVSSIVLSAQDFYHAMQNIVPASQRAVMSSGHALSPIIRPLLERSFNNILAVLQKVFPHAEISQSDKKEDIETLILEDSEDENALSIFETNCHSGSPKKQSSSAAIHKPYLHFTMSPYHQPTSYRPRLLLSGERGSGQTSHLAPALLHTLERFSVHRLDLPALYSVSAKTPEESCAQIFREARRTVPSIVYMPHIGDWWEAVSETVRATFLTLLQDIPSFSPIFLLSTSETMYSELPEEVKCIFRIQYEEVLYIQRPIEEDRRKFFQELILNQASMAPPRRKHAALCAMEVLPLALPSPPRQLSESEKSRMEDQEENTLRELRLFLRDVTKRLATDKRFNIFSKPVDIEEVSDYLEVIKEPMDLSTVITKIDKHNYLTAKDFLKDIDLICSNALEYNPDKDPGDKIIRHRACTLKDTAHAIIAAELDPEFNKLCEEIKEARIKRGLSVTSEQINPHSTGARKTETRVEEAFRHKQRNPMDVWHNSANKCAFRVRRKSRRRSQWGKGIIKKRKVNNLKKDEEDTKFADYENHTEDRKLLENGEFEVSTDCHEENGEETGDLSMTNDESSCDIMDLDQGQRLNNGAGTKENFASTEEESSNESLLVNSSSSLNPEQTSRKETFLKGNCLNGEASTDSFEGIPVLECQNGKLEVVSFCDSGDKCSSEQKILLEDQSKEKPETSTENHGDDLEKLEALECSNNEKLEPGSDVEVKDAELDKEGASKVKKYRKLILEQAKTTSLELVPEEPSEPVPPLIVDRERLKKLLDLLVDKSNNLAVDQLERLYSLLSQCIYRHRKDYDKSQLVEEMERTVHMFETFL
The test is described as follows: Binding affinity to KIAA1240 (unknown origin) assessed as dissociation constant by bromoKdselect analysis.

Test [8] is described as follows: Antiproliferative activity against mouse RN2 cells transduced with BRD9-BET assessed as inhibition of cell growth for 7 days by cell titre glo assay (reference value: 0.757 uM). Particulars: RN2, 168 h.
The nature of test [9]: Antiproliferative activity against mouse RN2 cells transduced with BRD9 assessed as inhibition of cell growth for 7 days by cell titre glo assay (reference value: 0.757 uM). As to conditions: RN2, 168 h.
The nature of test [10]: Antiproliferative activity against mouse RN2 cells transduced with EZH2 harboring SET domain of EZH1 assessed as inhibition of cell growth for 7 days by cell titre glo assay (reference value: 5.1 uM). As to conditions: RN2, 168 h.
Test [11] in a line: Antiproliferative activity against mouse RN2 cells transduced with wild type EZH2 assessed as inhibition of cell growth for 7 days by cell titre glo assay (reference value: 5.1 uM). As to conditions: RN2, 168 h.
A short description of test [12]: Antiproliferative activity against mouse RN2 cells transduced with BRD9-BET assessed as inhibition of cell growth for 7 days by cell titre glo assay (reference value: 1709 nM). Particulars: RN2, 168 h.
The nature of test [13]: Antiproliferative activity against mouse RN2 cells transduced with BRD9 assessed as inhibition of cell growth for 7 days by cell titre glo assay (reference value: 1709 nM). Particulars: RN2, 168 h.

SMILES strings stand for the structures.

One may read the GI50 as the concentration giving 50% growth inhibition. Regarding `COc1cc(-c2cn(C)c(=O)c3ccccc23)cc(OC)c1CN(C)C`, the GI50 in test [1] amounted to 4.48 µM; in test [2], 0.16 µM.
For `Cc1cc(=O)n(C)c2cc(N3C(=O)CC[C@H](NS(=O)(=O)CC(C)C)[C@H]3c3ccc(Cl)cc3)ccc12`, the GI50 in [3] was found to be 9.38 µM; with HL-60, 5.03 µM; in the test on Jurkat it was 10.5 µM; in test [4], 6.87 µM.
One may read the Kd as the free concentration of one partner at which half of the binding sites on the other are occupied at equilibrium, for simple one-to-one binding. For the compound `COc1cc(-c2cn(C)c(=O)c3cnccc23)cc(OC)c1CN(C)C`, the concentration for 50% growth inhibition (GI50) was over 10 µM in test [5] and 0.476 µM in test [6]. Further, in test [7], the Kd is 1 µM.
Regarding `CCn1cc(-c2cccc(C(F)(F)F)c2)c2sc(C(=N)NC3CCS(=O)(=O)CC3)cc2c1=O`, the GI50 in [8] was found to be 2.69 µM; with HL-60 it was 0.433 µM; in the test on Jurkat it was 3.64 µM; in test [9] it was 1.25 µM.
On to `CC[C@H](C)n1cc(C)c2c(C(=O)NCc3c(C)cc(C)[nH]c3=O)cc(-c3ccc(N4CCNCC4)nc3)cc21` [GSK2816126], for which the GI50 in [10] was over 10 µM; in test [11], 6.2 µM.
On to `COc1cc(-c2cc(C)c(=O)n(C)c2C)cc(OC)c1CN(C)C`, for which the GI50 is over 10 µM in [12] and 1.03 µM in test [13].

For the origin of these results see ChEMBL document CHEMBL5712890, “Sensitivity and engineered resistance of myeloid leukemia cells to BRD9 inhibition” (Nat Chem Biol, 2016).
